This is one part of a sample in which hits are shown more often than they occur.
PGC1a Ac signal = compounds raising PGC1a acetylation signal, primary screen, PGC1a modulator project, cell-based, U2OS, AlphaScreen, signal-increasing mode; overnight; activation, % at 15.6 µM; actives 0.21% (n = 350,000);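 active = every replicate reaching activation of at least 50%, whatever the mean replicate activation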;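 also: hits raise the AlphaScreen acetylation signal above neutral controls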
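System – flag-PGC1a/GCN5 U2OS cells · Quantity – 7000 U2OS cells per well · Signal – AlphaScreen proximity luminescence, anti-acetyl-lysine antibody · Schedule – overnight compound treatment, 37 °C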
Each line names hits and unclear results; the compound was inactive in the other large screens.

CC1CCc2sc(C(=O)Nc3nnc(SCc4ccc(F)cc4)s3)cc2C1 (stereo not drawn)	none
CCC(=O)N[C@H]1CC[C@H](CC(=O)OC)O[C@H]1CO	none
O=C(Nc1cccc(S(=O)(=O)N2CCCCC2)c1)c1ccc([N+](=O)[O-])o1	PGC1a Ac signal 226
CCc1nccn1S(=O)(=O)c1cc(C)c(OC)cc1C	none
CCOc1ccc(S(=O)(=O)/N=C(/Nc2ccc(C(C)=O)cc2)c2ccccc2)cc1	PGC1a Ac signal 66
COc1ccc(NC(=O)N[C@H]2CC[C@@H](CCn3cc(-c4ccccc4F)nn3)O[C@H]2CO)cc1	none
N#C[C@@H]1[C@H](c2ccccc2C2=CCCCC2)[C@H](CO)N1C(=O)Cc1ccncc1	none
CCOCCOC(=O)C(C)Oc1ccc(Oc2nc(Cl)ccc2Cl)cc1 (stereo not drawn)	none
O=C(Cc1ccc2c(c1)OCO2)NN=Cc1ccc([N+](=O)[O-])o1	PGC1a Ac signal 137
Cc1noc(C)c1S(=O)(=O)N(C)C[C@H]1Oc2ccc(NC(=O)Nc3ccccc3)cc2CC(=O)N([C@H](C)CO)C[C@H]1C	none
O=C(CN1CCC(n2nnc3cc(F)ccc32)CC1)Nc1ccc2c(c1)CCC2	PGC1a Ac signal 103
CC1CC(C)(C)CC(=O)C1C(=O)c1ccccc1 (stereo not drawn)	none
CCOC(=O)c1ccc(NC(=O)c2nc(S(=O)(=O)Cc3ccccc3)ncc2Cl)cc1	PGC1a Ac signal 78
Cc1ccc(N2CCN(CC(O)COC3CCCCC3)CC2)cc1 (stereo not drawn)	PGC1a Ac signal 82
CCn1cc([N+](=O)[O-])c(C(=O)NCc2ccc3c(c2)OCO3)n1	none
C/C(=N\NC(=O)c1cc(C)[nH]n1)c1ccc(-c2ccccc2)cc1	none
O=C(Cc1ccccc1)N1CC[C@@H]2[C@H]1c1cc(C#Cc3ccccc3)ccc1N[C@@H]2CO	PGC1a Ac signal 64
CCOC(=O)CN1C(=N)N(c2nc(NC(C)C)nc(OC)n2)CC1=O	none
C=C1C(=O)[C@]23C[C@H]1CCC2[C@@]1(C)C(C[C@@H]3O)[C@](C)(C(=O)OC)CC[C@@H]1O (stereo partly drawn)	none
c1cc2c3c(cccc3c1)C(N1CCCCCC1)=N2	PGC1a Ac signal 86
CCN(CC)c1ccc(NC(=O)c2ccc(NC(=O)C3CCCO3)cc2)c(C)c1 (stereo not drawn)	PGC1a Ac signal 54
CCCc1nnc(NC(=O)CN2CCOCC2)s1	PGC1a Ac signal 93.0
CCOC(=O)C1=C(NC(=O)c2ccc(Br)o2)Nc2ccccc2N=C1	none
CSc1ncccc1C(=O)N1CCN(C(=O)c2ccccc2)CC1	none
C[C@@H]1CN([C@@H](C)CO)C(=O)c2cc(NC(=O)CCCN(C)C)ccc2O[C@@H](C)CCCCO[C@@H]1CN(C)Cc1ccc(C(F)(F)F)cc1	none
CC1=CC=CC2=NC(=O)CC(C)(C(=O)N(CC(=O)NC3CCCC3)c3ccccc3C)N12 (stereo not drawn)	PGC1a Ac signal 54
CCN(CC)CCOc1ccc(/C(=C(/Cl)c2ccccc2)c2ccccc2)cc1	PGC1a Ac signal 99
Nc1ncc([N+](=O)[O-])c(N2CCCCCC2)n1	none
CCOC(=O)c1ccc(NC(=O)CCS(=O)(=O)c2ccc(Br)s2)cc1	PGC1a Ac signal 50
O=C(N/N=C\c1ccc([N+](=O)[O-])o1)C1COc2ccccc2O1 (stereo not drawn)	PGC1a Ac signal 117
Cn1cnc(S(=O)(=O)N2C[C@@H](O)COC[C@H]3O[C@H](CC(=O)NCc4cc(F)cc(F)c4)CC[C@@H]32)c1	none
CCC(CC)NC(=O)Cc1ccc(S(=O)(=O)N2CCOCC2)s1	PGC1a Ac signal 52.4
Cc1cc(C)n(C(=O)c2ccc([N+](=O)[O-])cc2N)n1	none
NC(=O)NC(=O)Nc1ccccc1Cl	none
O=C1c2ccccc2C(=O)N1c1ccc(Cc2ccncc2)cc1	none
O=C(c1ccc(N2CCCC2=O)cc1)N1CCCCCC1	none
CC(C)(C)c1ccc(C(=O)NCCN2CCOCC2)cc1	none
CCOc1c(Br)cc(/C=C2/SC(=O)N(CC(=O)N3CCCC3)C2=O)cc1OC	PGC1a Ac signal 95.6
COc1ccc(CC(CC(=O)O)C(=O)Nc2ccc(OC)cc2)cc1 (stereo not drawn)	PGC1a Ac signal 50.5
COc1ccc(N=C2SC(C(N)=O)CC(=O)N2Cc2ccc3c(c2)OCO3)cc1 (stereo not drawn)	none
COc1cc2cc(C)c3nnc(SCC(=O)Nc4cc(C)on4)n3c2cc1OC	none
Oc1ccc(-c2nnc(-c3ccc(O)cc3)nn2)cc1	PGC1a Ac signal 74
Cc1ccccc1Oc1cc(-n2ncc(Cl)c(Cl)c2=O)ncn1	none
O=C(CN1CCOCC1)N[C@H]1CC[C@H](CCNC(=O)Nc2cc(F)ccc2F)O[C@H]1CO	none
CC1=Nc2ccccc2N=C(NC(=O)CN2CCN(c3ccccc3)CC2)C1c1ccccc1 (stereo not drawn)	none
Cc1ccc(-c2ccc(/C=N/NC(=O)Cc3nnc(N)s3)o2)cc1Cl	none
C[C@H]1CN([C@@H](C)CO)C(=O)Cc2cc(NS(=O)(=O)c3ccc(F)cc3)ccc2O[C@@H]1CN(C)C(=O)Nc1ccc2c(c1)OCO2	none
